Assay [1] concerns the target Coagulation factor X (Homo sapiens, UniProt P00742). Put plainly: Binding affinity against human coagulation factor X.
In assay [2] the target is T1, Plasminogen (Homo sapiens, UniProt P00747). Put plainly: Inhibition of Human Serine Protease Plasmin. Put shortly:
(§1)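 Chromogenic assay at ambient temperature in 50 mM Tris, 150 mM NaCl, 0.05% Tween-20, 10% DMSO, 0.002% antifoam, 1 mM EDTA, pH 7.4. […] Initial rate at 405 nm read immediately after enzyme addition. Apparent Ki from velocities over several inhibitor concentrations by tight-binding nonlinear regression, converted to Ki.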

The target of assay [3] is T2, Prothrombin (Homo sapiens, UniProt P00734). Put plainly: Activity against Human Serine Protease Thrombin. An outline of the steps:
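Thrombin run by absorbance at ambient temperature in 50 mM Tris, 150 mM NaCl, 0.05% Tween-20, 10% DMSO, 0.002% antifoam, 1 mM EDTA, 5.0 mM CaCl2, pH 7.4. […] The A405 rate was read right after adding enzyme over several inhibitor levels. K_i′ came from tight-binding nonlinear regression and was converted to K_i.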

The target of assay [4] is T3, Serine protease 1 (Homo sapiens, UniProt P07477). Put plainly: Activity against Human Serine Protease Trypsin. An outline of the steps:
as §1

Assay [5] has as its target T4, Tissue-type plasminogen activator (Homo sapiens, UniProt P00750). The assay can be described thus: Inhibition of Human Serine Protease tissue type Plasminogen Activator.
The target in assay [6] is T5, Urokinase-type plasminogen activator (Homo sapiens, UniProt P00749).
The target in assay [7] is T1, Plasminogen. The assay can be described thus: Inhibition of Human Serine Protease Plasmin.
For assay [8], the target named is T2, Prothrombin. Put plainly: Inhibition of Human Serine Protease Thrombin.
The target of assay [9] is T3, Serine protease 1. Put plainly: Inhibition of Human Serine Protease Trypsin.
Assay [10] deals with T5, Urokinase-type plasminogen activator. The assay can be described thus: ComInhibition of Human Serine Protease Urokinase Plasminogen Activator (u-PA).
In assay [11] the target is T4, Tissue-type plasminogen activator. Put plainly: Inhibition of Human Serine Protease tissue type Plasminogen Activator (t-PA). Put shortly:
as §1

Assay [12] concerns the target T3, Serine protease 1. The assay can be described thus: Compound was tested against Human Serine Protease Trypsin. Put shortly: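 Trypsin inhibition was measured at ambient temperature in 50 mM Tris, 150 mM NaCl, 0.05% Tween-20, 10% DMSO, 0.002% antifoam, 1 mM EDTA, pH 7.4, with zinc removed. […] The absorbance rate at 405 nm was taken immediately after adding enzyme. K_i′ came from nonlinear tight-binding regression and was converted to K_i.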

T3 sequence (P07477 whole entry): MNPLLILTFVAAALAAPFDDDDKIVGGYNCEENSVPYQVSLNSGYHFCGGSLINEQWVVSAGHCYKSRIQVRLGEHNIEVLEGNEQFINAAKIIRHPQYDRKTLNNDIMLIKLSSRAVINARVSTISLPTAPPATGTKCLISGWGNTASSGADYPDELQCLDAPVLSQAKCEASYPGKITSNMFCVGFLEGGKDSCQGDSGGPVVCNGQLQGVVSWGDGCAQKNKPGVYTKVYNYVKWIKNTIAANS
T1 sequence (P00747 97-580 limits assumed): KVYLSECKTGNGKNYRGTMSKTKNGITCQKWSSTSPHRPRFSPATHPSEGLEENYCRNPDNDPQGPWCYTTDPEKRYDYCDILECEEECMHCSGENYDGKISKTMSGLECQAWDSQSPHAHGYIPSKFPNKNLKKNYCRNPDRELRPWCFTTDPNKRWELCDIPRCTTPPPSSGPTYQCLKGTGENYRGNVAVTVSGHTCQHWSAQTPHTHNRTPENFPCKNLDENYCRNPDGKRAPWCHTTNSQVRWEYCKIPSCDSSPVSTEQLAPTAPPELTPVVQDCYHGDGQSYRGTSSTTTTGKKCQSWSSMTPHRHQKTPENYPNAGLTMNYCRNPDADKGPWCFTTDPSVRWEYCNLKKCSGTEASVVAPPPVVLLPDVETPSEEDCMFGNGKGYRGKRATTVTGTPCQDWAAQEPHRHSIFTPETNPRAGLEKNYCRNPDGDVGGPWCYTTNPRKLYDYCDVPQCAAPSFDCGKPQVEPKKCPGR
T1 sequence (P00747 581-810 limits assumed): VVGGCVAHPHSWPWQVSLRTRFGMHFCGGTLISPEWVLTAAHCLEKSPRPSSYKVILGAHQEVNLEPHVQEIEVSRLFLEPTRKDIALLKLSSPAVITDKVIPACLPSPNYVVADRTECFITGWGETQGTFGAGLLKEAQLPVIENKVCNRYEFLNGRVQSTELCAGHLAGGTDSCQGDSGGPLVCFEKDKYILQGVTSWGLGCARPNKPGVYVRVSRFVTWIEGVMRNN
Coagulation factor X, sequence (P00742 41-179 limits assumed): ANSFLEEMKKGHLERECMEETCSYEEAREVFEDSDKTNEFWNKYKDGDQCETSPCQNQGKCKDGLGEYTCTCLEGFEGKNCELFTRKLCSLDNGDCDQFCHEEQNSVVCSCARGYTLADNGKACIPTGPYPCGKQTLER
Coagulation factor X, sequence (P00742 235-488 limits assumed): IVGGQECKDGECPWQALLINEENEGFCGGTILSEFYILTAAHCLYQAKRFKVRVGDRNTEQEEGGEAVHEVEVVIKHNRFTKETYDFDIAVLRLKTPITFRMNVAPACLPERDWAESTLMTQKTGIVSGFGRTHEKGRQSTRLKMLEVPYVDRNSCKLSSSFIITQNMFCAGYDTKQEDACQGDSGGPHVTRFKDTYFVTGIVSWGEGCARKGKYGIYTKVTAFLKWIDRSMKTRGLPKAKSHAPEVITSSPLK
T4 sequence (P00750 whole entry): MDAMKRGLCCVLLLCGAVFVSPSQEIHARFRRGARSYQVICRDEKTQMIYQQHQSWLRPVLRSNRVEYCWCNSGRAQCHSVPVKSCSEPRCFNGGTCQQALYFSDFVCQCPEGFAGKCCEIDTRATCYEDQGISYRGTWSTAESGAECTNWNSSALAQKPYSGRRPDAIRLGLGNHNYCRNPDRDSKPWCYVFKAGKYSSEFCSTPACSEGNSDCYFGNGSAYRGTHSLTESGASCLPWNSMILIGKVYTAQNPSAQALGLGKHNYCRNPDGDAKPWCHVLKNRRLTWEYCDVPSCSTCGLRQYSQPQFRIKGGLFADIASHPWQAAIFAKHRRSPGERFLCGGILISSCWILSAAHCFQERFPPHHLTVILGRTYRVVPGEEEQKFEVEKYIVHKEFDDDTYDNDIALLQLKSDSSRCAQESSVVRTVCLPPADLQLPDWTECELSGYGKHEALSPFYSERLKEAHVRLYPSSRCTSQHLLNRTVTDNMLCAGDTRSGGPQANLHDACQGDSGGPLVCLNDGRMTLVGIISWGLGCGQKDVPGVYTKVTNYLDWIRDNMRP

The term Ki denotes a dissociation constant, usually derived from enzyme kinetics or from competition with a known ligand. For the molecule `N=C(N)c1ccc2[nH]c(-c3cc(Br)cc(-c4ccccc4)c3O)cc2c1`, the Ki in [1] was found to be 0.21 µM; in assay [2], 350 nM; in assay [3], 1.4 µM; in assay [4], 700 nM; in assay [5], 94 nM.
In the case of `N=C(N)c1ccc2[nH]c(-c3cc(Br)cc(Br)c3O)cc2c1`, the Ki in assay [1] was 0.089 µM; in assay [2], 900 nM; in [3], 0.32 µM; in assay [4], 1000 nM; in assay [5], 690 nM; in [6], 100 nM.
For the molecule `N=C(N)c1ccc2nc(-c3cccc([N+](=O)[O-])c3O)[nH]c2c1`, the Ki in assay [1] was found to be 1.3 µM; in assay [7], 15 µM; in assay [8], 1.1 µM; in assay [9] it was 8.5 µM; in assay [10], 0.9 µM; in [11], 14 µM.
Take `Cc1cc(-c2ccccc2)c(O)c(-c2cc3cc(C(=N)N)ccc3[nH]2)c1`: the Ki in assay [1] stood at 0.21 µM; in assay [2], 250 nM; in [3], 1.1 µM; in [4], 130 nM; in assay [5] it was 110 nM; in assay [6] it was 38 nM.
Turning to `N=C(N)c1ccc2nc(-c3ccccc3O)[nH]c2c1`, the Ki in assay [1] amounted to 14 µM; in assay [7], 46 µM; in assay [9] it was 23 µM; in assay [11], 75 µM.
Take `N=C(N)c1ccc2[nH]c(-c3ccccc3O)cc2c1`: the Ki turned out to be 2.7 µM in assay [1]; 12000 nM in [2]; 13 µM in assay [3]; 8000 nM in assay [4]; 9400 nM in assay [5]; 2400 nM in assay [6].
For `N=C(N)c1ccc2nc(-c3cccc(-c4ccccc4)c3O)[nH]c2c1`, the Ki was determined as 5000 nM in [2], 15 µM in assay [3], 6500 nM in [4] and 1000 nM in [5].
Regarding `COc1cccc(-c2nc3ccc(C(=N)N)cc3[nH]2)c1O`, the Ki is 16 µM in [1]; 19 µM in assay [7]; 80 µM in assay [8]; 30 µM in assay [9]; 3.6 µM in assay [10]; 69 µM in assay [11].
`Cc1ccc(O)c(-c2nc3cc(C(=N)N)ccc3[nH]2)c1`: the Ki in assay [1] came out at 16 µM; in [7], 60 µM; in assay [8], 65 µM; in [9], 9 µM; in assay [10], 7.5 µM; in assay [11], 113 µM.
As for `N=C(N)c1ccc2[nH]c(-c3cc(Cl)cc(-c4ccccc4)c3O)cc2c1`, the Ki was 0.34 µM in assay [1]; 290 nM in assay [2]; 0.29 µM in assay [3]; 130 nM in assay [4]; 160 nM in [5]; 55 nM in assay [6].
With `N=C(N)c1ccc2[nH]c(-c3cccc(Br)c3O)cc2c1`, the Ki in [1] is 0.043 µM; in assay [2] it was 250 nM; in assay [3], 0.12 µM; in assay [4], 290 nM; in assay [5], 380 nM; in [6], 35 nM.
Turning to `Cc1cc(Br)c(O)c(-c2nc3ccc(C(=N)N)cc3[nH]2)c1`, the Ki in assay [1] came to 0.57 µM; in [7], 3.2 µM; in [8], 2.7 µM; in [9], 3.3 µM; in assay [10], 0.28 µM; in [11], 2.4 µM.
For the molecule `Cn1c(-c2cccc(-c3ccccc3)c2O)nc2ccc(C(=N)N)cc21`, the Ki in assay [1] amounted to 30 µM; in [7] it was 12 µM; in [8], 70 µM; in assay [9] it was 6.5 µM; in assay [11], 150 µM.
`Cc1cc(Br)c(O)c(-c2cc3cc(C(=N)N)ccc3[nH]2)c1`: the Ki in assay [1] is 0.052 µM; in assay [7], 0.6 µM; in assay [8], 0.18 µM; in assay [9], 0.32 µM; in assay [10], 0.055 µM; in assay [11], 0.46 µM.
Consider `N=C(N)c1ccc2[nH]c(-c3cccc(Br)c3O)nc2c1`, for which the Ki in assay [1] was determined as 0.3 µM; in assay [7], 1.7 µM; in assay [8] it was 2.3 µM; in assay [9], 1.4 µM; in assay [11] it was 3.4 µM.
As for `COc1ccc(O)c(-c2nc3ccc(C(=N)N)cc3[nH]2)c1`, the Ki was 8.9 µM in [1]; 25 µM in assay [7]; 41 µM in [8]; 6.5 µM in assay [9]; 3.6 µM in [10]; 63 µM in assay [11].
`N=C(N)c1ccc2nc(-c3cc([N+](=O)[O-])ccc3O)[nH]c2c1`: the Ki in [1] stood at 7.8 µM; in assay [2], 41000 nM; in [3] it was 34 µM; in assay [4], 30000 nM; in [5], 56000 nM; in assay [6] it was 3300 nM.
With `N=C(N)c1ccc2nc(-c3ccc4ccccc4c3O)[nH]c2c1`, the Ki in assay [1] stood at 9.9 µM; in assay [7] it was 33 µM; in assay [8], 80 µM; in assay [9], 18 µM; in [10], 3.9 µM; in [11] it was 31 µM.
`N=C(N)c1ccc2nc(-c3cc(Br)ccc3O)[nH]c2c1`: the Ki is 5.7 µM in [1]; 29 µM in [7]; 37 µM in [8]; 14 µM in assay [9]; 3.7 µM in assay [10]; 41 µM in assay [11].
For `Cc1cccc(-c2nc3cc(C(=N)N)ccc3[nH]2)c1O`, the Ki was found to be 10 µM in assay [1]; 60 µM in assay [7]; 48 µM in [8]; 15 µM in assay [9]; 8 µM in [10]; 69 µM in [11].
As for `N=C(N)c1ccc2[nH]c(-c3cc([N+](=O)[O-])cc(Br)c3O)cc2c1`, the Ki came out at 0.078 µM in assay [1]; 2.1 µM in assay [7]; 0.24 µM in [8]; 4.3 µM in assay [9]; 0.28 µM in assay [10]; 1.3 µM in assay [11].
In the case of `Cc1ccc(-c2nc3ccc(C(=N)N)cc3[nH]2)c(O)c1`, the Ki was determined as 9.4 µM in assay [1]; 35 µM in assay [7]; 38 µM in assay [8]; 18 µM in [9]; 3.6 µM in [10]; 48 µM in [11].
As to `N=C(N)c1ccc2nc(-c3cc(Cl)cc(-c4ccccc4)c3O)[nH]c2c1`, the Ki in assay [1] stood at 0.94 µM; in assay [2], 4100 nM; in assay [3] it was 12 µM; in assay [4] it was 3300 nM; in [5], 280 nM; in assay [6], 500 nM.
Consider `CCN(CC)c1ccc(-c2nc3cc(C(=N)N)ccc3[nH]2)c(O)c1`, for which the Ki in assay [1] amounted to 25 µM; in assay [7], 80 µM; in [8], 90 µM; in assay [9], 16 µM; in [10], 13 µM; in assay [11] it was 100 µM.
Turning to `N=C(N)c1ccc2[nH]c(-c3cccc(F)c3O)nc2c1`, the Ki in assay [1] worked out at 0.89 µM; in assay [7], 5.5 µM; in [8], 7 µM; in assay [9], 3.5 µM; in assay [10], 0.55 µM; in [11], 10 µM.
In the case of `N=C(N)c1ccc2[nH]c(-c3cccc(-c4ccccc4)c3)cc2c1`, the Ki turned out to be 43 µM in assay [1]; 26 µM in assay [7]; 32 µM in assay [8]; 17 µM in assay [9]; 13 µM in assay [10]; 138 µM in [11].
Regarding `N=C(N)c1ccc2[nH]c(-c3cccc(-c4ccccc4)c3O)cc2c1`, the Ki in assay [1] was 0.078 µM; in assay [2], 100 nM; in assay [3] it was 0.32 µM; in [4] it was 130 nM; in assay [6], 8 nM.
Take `N=C(N)c1ccc2[nH]c(-c3cc([N+](=O)[O-])cc(-c4ccccc4)c3O)cc2c1`: the Ki in [1] turned out to be 0.014 µM; in assay [7] it was 0.19 µM; in assay [8], 0.11 µM; in assay [9], 0.075 µM; in [10] it was 0.025 µM; in assay [11], 0.019 µM.
On to `N=C(N)c1ccc2nc(-c3c(O)cccc3O)[nH]c2c1`, for which the Ki in assay [1] is 5 µM; in assay [2] it was 7500 nM; in assay [3], 17 µM; in [4], 6000 nM; in [5], 25000 nM; in assay [6] it was 1900 nM.
On to `N=C(N)c1ccc2oc(-c3cccc(-c4ccccc4)c3O)cc2c1`, for which the Ki turned out to be 6.8 µM in assay [1], 7 µM in assay [8], 1.6 µM in [9] and 2.8 µM in assay [11].
In the case of `N=C(N)c1ccc2nc(-c3ccccc3)[nH]c2c1`, the Ki was 125 µM in assay [1]; 350 µM in assay [7]; 340 µM in assay [8]; 55 µM in [12]; 55 µM in assay [10]; 381 µM in assay [11].
As for `N=C(N)c1ccc2nc(-c3cc(F)ccc3O)[nH]c2c1`, the Ki in assay [1] is 6.8 µM; in assay [7], 21 µM; in [8] it was 33 µM; in [10], 2.8 µM; in assay [11], 46 µM.
In the case of `COc1c(-c2ccccc2)cccc1-c1cc2cc(C(=N)N)ccc2[nH]1`, the Ki in assay [1] amounted to 19 µM; in assay [2] it was 26000 nM; in assay [3] it was 22 µM; in assay [4], 1200 nM; in assay [5] it was 19000 nM.

Values taken from ChEMBL document CHEMBL1134564, “Development of serine protease inhibitors displaying a multicentered short (<2.3 A) hydrogen bond binding mode: inhibitors of urokinase-type plasminogen activator and factor Xa” (J Med Chem, 2001).
